A selection: hits, their analogues and other compounds. The true share with any hit is near 2.7%.
p97 inhibitor – blocks human p97 ATPase activity; recombinant p97 ATPase, Kinase-Glo ATP luminescence, 3 h; inhibition, % at 8 µM; hit rate 0.42% among 220,000; in the data active = inhibition above about 15%;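 note: 0% = DMSO vehicle and 100% = wells lacking enzyme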
M18AAP inhibitor – blocks P. falciparum M18 aspartyl aminopeptidase. recombinant PfM18AAP, H-Glu-NHMec fluorogenic cleavage. inhibition, % at 7.35 µM. hit rate 1.2% among 290,000;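 active = inhibition above the campaign mean inhibition over all tested compounds plus 3 SD, cut at about 28% in these data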;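 note: 0% = plate median of test compound wells and 100% = 2 mM ZnCl2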
TNF necrop inh – blocks TNF-alpha induced death of Jurkat FADD-/- cells. AID 463075. Jurkat FADD-/- TNF necroptosis rescue, ATP luminescence, 24 h; 0 = TNF only, 100 = no-TNF cells. hit rate 0.068% among 220,000. activation (protection from cell death), % at 10 µM;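 active = activation, meaning protection from cell death, of at least 50% relative to plate controls; inactive = activation below 50%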;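 note: necroptosis triggered by 40 ng/mL TNF-alpha added together with compound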
Wee1 stabilizer – inhibitors of human Wee1 degradation. P30291. HeLa Luc-Wee1K328M stability, luciferase luminescence; 100% = proteasome inhibitor MG132 effect. reporter increase, % at 5 µM. hit rate 1.2% among 220,000. AID 1321;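 active = activation above the mean of all tested compounds plus 3 SD, set per screening run, cut at about 8.8% in these data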;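 note: cells exposed to compound for 20 h before luminescence read; 0% = DMSO alone and 100% = MG132 at 30 µM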
L929 necroptosis – blocks zVAD induced death of L929 cells; L929 zVAD necroptosis rescue, ATP luminescence, 24 h; with zVAD 60 µM; viability rescue, % at 10 µM; hit rate 0.38% among 220,000; AID 1377;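 active = activation, scaled between plate controls, above about 75%, limit read from the data; inactive = activation under that limit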;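 note: 0% = zVAD with DMSO and 100% = DMSO alone without zVAD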
RBBP9 inh – human RBBP9 hydrolase inhibition | O75884 | inhibition, % at 7.94 µM | recombinant RBBP9, FP-Rh probe fluorescence polarization | AID 1515 | hit rate 0.2% among 220,000;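 active = inhibition above the campaign mean of all tested compounds plus 3 SD, cut at about 14% in these data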;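 note: plate controls were DMSO wells with RBBP9 for no effect and wells lacking RBBP9 protein for full effect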
Target sequence (O75884 whole entry, looked up): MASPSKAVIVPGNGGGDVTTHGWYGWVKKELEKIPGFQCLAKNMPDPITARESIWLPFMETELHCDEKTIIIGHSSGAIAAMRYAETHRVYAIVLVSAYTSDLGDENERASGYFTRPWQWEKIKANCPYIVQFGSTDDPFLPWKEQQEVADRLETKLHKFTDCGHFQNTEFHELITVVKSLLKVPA
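system = RBBP9 protein | input = RBBP9 at 2.5 µM in dispensed solution, before mixing | measured by = fluorescence polarization (mP), excitation 525 nm, emission 598 nm | incubation = enzyme-compound preincubation 30 min, then probe labeling 45 min, 25 °C | buffer or medium = Tris-NaCl-Pluronic buffer, pH 8.0 | compound = single dose 7.94 µM | also added = FP-Rh probe, 375 nM dispensing solution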
The depositor's hits bear a star; x = no result shown.

SMILES | p97 inhibitor | M18AAP inhibitor | TNF necrop inh | Wee1 stabilizer | L929 necroptosis | RBBP9 inh
COc1ccc(-c2csc(C)n2)cc1 | 2.6 | -19.8 | 1.0 | 9.0* | 0.3 | 2.7
Cc1cc(Br)ccc1SCC(=O)OCC(=O)NC1CC1 | 4.3 | 4.8 | 1.1 | 10.4* | 1.5 | 7.1
CC(=O)Nc1cccc(NC(=S)Nc2cccc(Cl)c2C)c1 | 6.3 | 31.1* | 0.3 | -0.9 | 0.5 | 11.4
Oc1ccc(/C=N/NC(=S)Nc2cccnc2)cc1O | 7.3 | 60.2* | 1.7 | 1.6 | 0.7 | -10.8
O=C(O)c1cccc(N2C(=O)/C(=C/c3ccc(SCc4ccc(Cl)cc4)o3)SC2=S)c1 | 6.4 | 8.1 | -11.3 | 12.2* | -0.3 | -5.0
Cc1ccc(Cc2nc(-c3ccncc3)no2)cc1 | 0.1 | 10.5 | 2.5 | 9.7* | -1.1 | 5.0
COC(=O)COc1coc(CN2CCN(c3cccc(Cl)c3)CC2)cc1=O | x | -3.1 | x | x | x | x
CCCCCc1ccc(OCCCC[n+]2ccccc2)c(CCCCC)c1 | -2.2 | -3.8 | -12.6 | 0.5 | 1.5 | -1.4
CC(C)C(=O)Nc1ccc2nn(-c3ccccc3)nc2c1 | -5.4 | -0.2 | -1.5 | 3.6 | 6.0 | -5.5
O=C(CCn1cnnn1)N1CCCC(Nc2ccc(F)c(F)c2)C1 (centres undefined) | x | 5.6 | x | x | x | x
CC1=C(C#N)c2nc(N)c(C#N)c(C)c2/C1=C\c1ccc(OCC(=O)O)c(Cl)c1 | 4.6 | -4.2 | -5.1 | 1.9 | 0.5 | -9.1
COc1ccc(C2CN=NC2C(=O)c2ccccc2)cc1 (centres undefined) | 3.6 | 0.3 | 79.3* | 0.0 | 0.1 | -1.3
CCOCCCN(C(=O)c1snc(C(N)=O)c1N)C(C(=O)NC1CCCC1)c1ccc(OC)cc1 (centres undefined) | x | 0.1 | x | x | x | x
CCN(CC)S(=O)(=O)c1cccc(C(=O)N/N=C2\CC(=O)CC(C)(C)C2)c1 | 2.5 | 8.6 | 0.2 | 9.5* | -0.2 | 1.4
O=c1c2c3c(sc2nc(N2CCNCC2)n1CCc1ccccc1)CCCCC3 | 3.6 | -3.2 | -2.0 | -0.8 | 3.1 | -3.3
Cc1cc(C)nc(NC(=O)CSc2ccccn2)n1 | 3.2 | 3.0 | 0.5 | 16.9* | 2.8 | -9.5
O=C(O)c1ccc2c(c1)C(=O)N(c1cccc(-c3nc4ccccc4s3)c1)C2=O | 3.6 | 2.3 | -0.7 | 11.1* | 18.2 | -3.8
Cc1[nH]n(-c2ccccc2)c(=S)c1C=Nc1cccc([N+](=O)[O-])c1 | -0.9 | 49.9* | -2.3 | -2.3 | 0.1 | -9.5
Cc1ccc(-c2cn3cccc(C)c3n2)cc1 | -1.6 | 1.9 | -2.0 | 9.8* | -0.6 | -9.2
O=C(Nc1ccc(N2CCOCC2)c(Cl)c1)c1ccc(Br)o1 | 1.3 | -14.2 | -6.7 | 10.5* | 3.5 | 0.9
C(=C\c1ccccc1)/C=N/Nc1nncc(-c2ccccc2)n1 | -0.7 | -8.8 | 4.0 | 2.7 | 3.9 | -6.9
Cc1ccccc1NC(=O)CN1C(=O)COc2ccc(Cl)cc21 | 15.0* | 1.1 | -2.3 | -1.3 | -0.1 | -3.4
CCCCc1ncc(CN2CCC(n3nccc3NC(=O)c3ccccc3OC)CC2)[nH]1 | x | 1.4 | x | x | x | x
CCOc1ccc(NC(=O)CSc2ccc(-c3cccnc3)nn2)cc1 | x | 3.9 | x | x | x | x
Cc1[nH]n(-c2ccccc2)c(=O)c1C(C[N+](=O)[O-])c1ccc(F)cc1 (centres undefined) | -3.0 | 29.7* | 1.6 | 2.5 | -0.2 | -1.3
SMILES | p97 inhibitor | M18AAP inhibitor | TNF necrop inh | Wee1 stabilizer | L929 necroptosis | RBBP9 inh
CCOC(=O)C1=C(C)NC(=S)NC1c1ccc(OCC(=O)N2CCCCC2)cc1 (centres undefined) | x | 2.8 | x | x | x | x
Cc1ccc2oc(/N=C(\N)NC(=O)C3CC3)nc2c1 | 2.6 | 4.3 | -4.9 | 9.3* | 5.8 | -3.1
COC(=O)c1ccc(Cn2cc(/C=C\[N+](=O)[O-])c3ccccc32)o1 | x | -5.5 | x | x | x | x
CCNC(=O)CP(=O)(c1ccccc1)c1ccccc1 | 3.4 | 0.5 | 1.9 | -0.8 | 0.5 | -2.9
COc1ccc2cc(/C(C)=N/NC(=S)Nc3cc(S(=O)(=O)N4CCOCC4)ccc3N3CCOCC3)ccc2c1 | 2.1 | 29.7* | -0.9 | -3.8 | 0.0 | 2.6
Cc1sc(NC(=O)c2ccccc2)c(C(=O)NC(C)C)c1C | 2.2 | 5.2 | 0.5 | 0.2 | 0.4 | 6.3
O=[N+]([O-])c1ccc(C(O)CN2CCN(c3ccccc3)CC2)cc1 (centres undefined) | x | -6.0 | x | x | x | x
Cc1cccc(NC(=S)N=Nc2c(O)n(CN3CCOCC3)c3ccccc23)c1C | 6.1 | 5.7 | 2.0 | -3.3 | -0.9 | -4.1
N#Cc1nc(-c2ccc(Cl)cc2)oc1NCC1CCCO1 (centres undefined) | -3.9 | -1.8 | 0.7 | 10.6* | 1.1 | -3.6
CCNc1ccc(C(=O)NN=C2CCCC2)cc1[N+](=O)[O-] | -0.9 | -2.9 | 0.8 | 1.1 | 1.1 | -7.2
C(=C\c1ccccn1)/c1cccnc1 | 1.5 | -1.6 | 2.8 | -1.0 | 0.6 | -4.9
Cc1ccccc1N1C(=O)CC(Nc2ccc3c(c2)OCO3)C1=O (centres undefined) | -2.0 | 30.2* | -1.0 | 5.9 | 2.5 | 3.6
CCC(=O)n1nc(-c2cccnc2)nc1NCc1ccc(OC)cc1 | -0.2 | 0.2 | 0.0 | -0.4 | 0.6 | -1.8
CCOC(=O)C1=C(c2ccccc2)N2CCN=C2S1 | -8.0 | 32.4* | 21.2 | 1.3 | 1.0 | -0.5
O=C1CCC/C(=N/NC(=O)c2cc(NS(=O)(=O)c3cccs3)cc(NS(=O)(=O)c3cccs3)c2)C1 | 10.8 | 29.6* | 2.7 | 4.9 | -0.5 | 7.5
O=C(NCc1ccco1)c1cccnc1Cl | 1.3 | -0.7 | 1.4 | 1.2 | -0.5 | 1.4
O=C(CCCC(=O)OCC(F)(F)C(F)F)Nc1ccccc1F | 3.8 | 0.2 | -0.7 | 2.0 | 4.3 | -2.8
COc1ccc2nc3oc(C(=O)Nc4ccc(OC)c(OC)c4)cc3cc2c1 | -0.4 | 5.7 | 0.8 | 8.9* | -0.2 | -3.9
CCc1ccc2c(c1)C(O)(CC(=O)c1cccs1)C(=O)N2 (centres undefined) | -1.7 | 2.6 | -0.4 | 9.8* | 1.1 | 1.9
COCC(=O)n1nc(NCc2ccc(OC)cc2)nc1NCc1ccc(OC)cc1 | -7.1 | 28.1* | 0.4 | 2.2 | 0.0 | -5.0
COCCOC(=O)c1c(NC(=O)COC(=O)Cc2cccc(OC)c2)sc(C(N)=O)c1C | x | 3.4 | x | x | x | x
COc1ccc(C(=O)N/C(=C\c2ccc3c(c2)OCO3)C(=O)N2CCOCC2)cc1 | x | -1.4 | x | x | x | x
COc1ccc(-c2csc(NC(=O)C3CCCCN3S(=O)(=O)c3ccccc3)n2)cc1 (centres undefined) | 7.7 | -6.4 | 0.2 | 10.0* | 1.0 | -23.6
Cc1ccc2c(c1)C1(OCCCO1)C(=O)N2 | x | 1.2 | x | x | x | x
Cc1[nH]c(C)c(S(=O)(=O)N2CCN(c3ccccc3)CC2)c1C(=O)N1CCCCC1 | x | -13.8 | x | x | x | x
Nc1c(/C=C2/C=CC(=O)C(O)=C2)c(=O)nc2sc(CC(=O)N3CCCCC3)nn12 | x | 63.7* | x | x | x | x

Screening data: PubChem BioAssay, several laboratories
